Screens (PubChem)
SKKanGAS inh – blocks kanamycin growth of S. pyogenes SKKanGAS strain; BacTiter-Glo, 6 h; inhibition, % at 7.5 µM; 300,000 tested, 1.3% active;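 active means mean replicate score, as percent of positive control median, at least 50; inconclusive means mean below 50 but one replicate at or above 50; inactive means mean and every replicate below 50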;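 further: strain carries kanamycin resistance gene driven by streptokinase promoter and grows in 40 µg/ml kanamycin; loss of luminescence reflects streptokinase promoter inhibition or plain growth inhibition; 0% = median of DMSO wells and 100% = positive control at its reference dose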
Calb FLC – affects C. albicans growth with fluconazole. C. albicans CaCi-2 (fluconazole-resistant clinical isolate) + fluconazole, Alamar Blue growth, 48 h. growth inhibition, % (concentration not given with the values). 300,000 tested, 0.57% active. AID 1979;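 active means growth inhibition above about 58% in most replicates, limit read from the data, passing the limit was not always enough; inconclusive means exactly half the replicates above a set limit; inactive means most replicates below a set limit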;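 further: all wells also contain fluconazole at 8 µg/ml as a sub-toxic cotreatment; 0% = median of DMSO wells and 100% = median of geldanamycin control wells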
Beta cell apopt – blocks beta cell apoptosis | INS-1E cytokine-induced death, ATP luminescence, 48 h; percent of positive-control rescue, neutral wells zero | protection from apoptosis, % (test concentration not listed) | 300,000 tested, 0.8% active | AID 435005;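 active means Every replicate reaches about 75%, or at least half do and their mean reaches it too, limit read from the data; inconclusive means At least half of replicates reach the limit but their mean does not; inactive means Under half of replicates reach the limit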;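 further: 0% = cytokine-treated negative control wells and 100% = positive control rescue; higher means more ATP so stronger rescue from cytokine killing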
CSC inhib – blocks cancer stem cells; AID 2717; cancer stem cell-like cells viability, luminescence; 300,000 tested, 1.1% active; inhibition, % at 7.5 µM; in the data active means inhibition above about 75%; inconclusive means no clear call, values can overlap the other calls; tested in HMLE shEcad cells
Mdm2 MdmX PPI – human Mdm2/MdmX binding inhibition; O15151+Q00987; SaOS-2 split-luciferase Mdm2/MdmX complementation, luminescence; inhibition, % at 8 µM; 330,000 tested, 3% active;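 active means inhibition of at least 50% at 8 µM in the primary screen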
Target sequence (O15151 whole entry, looked up): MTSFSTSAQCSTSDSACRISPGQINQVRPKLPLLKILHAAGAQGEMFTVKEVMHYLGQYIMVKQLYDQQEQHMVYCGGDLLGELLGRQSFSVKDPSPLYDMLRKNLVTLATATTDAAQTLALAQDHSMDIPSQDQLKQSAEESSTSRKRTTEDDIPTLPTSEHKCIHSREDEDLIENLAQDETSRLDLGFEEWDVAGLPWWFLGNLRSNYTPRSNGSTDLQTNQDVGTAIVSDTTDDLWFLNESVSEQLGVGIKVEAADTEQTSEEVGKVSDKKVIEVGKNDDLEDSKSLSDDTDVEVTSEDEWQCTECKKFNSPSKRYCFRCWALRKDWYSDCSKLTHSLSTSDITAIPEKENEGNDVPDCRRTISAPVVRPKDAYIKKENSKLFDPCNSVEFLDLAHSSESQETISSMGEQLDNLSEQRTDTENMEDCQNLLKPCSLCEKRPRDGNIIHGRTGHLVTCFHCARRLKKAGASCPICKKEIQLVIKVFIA
Target sequence (Q00987 whole entry, looked up): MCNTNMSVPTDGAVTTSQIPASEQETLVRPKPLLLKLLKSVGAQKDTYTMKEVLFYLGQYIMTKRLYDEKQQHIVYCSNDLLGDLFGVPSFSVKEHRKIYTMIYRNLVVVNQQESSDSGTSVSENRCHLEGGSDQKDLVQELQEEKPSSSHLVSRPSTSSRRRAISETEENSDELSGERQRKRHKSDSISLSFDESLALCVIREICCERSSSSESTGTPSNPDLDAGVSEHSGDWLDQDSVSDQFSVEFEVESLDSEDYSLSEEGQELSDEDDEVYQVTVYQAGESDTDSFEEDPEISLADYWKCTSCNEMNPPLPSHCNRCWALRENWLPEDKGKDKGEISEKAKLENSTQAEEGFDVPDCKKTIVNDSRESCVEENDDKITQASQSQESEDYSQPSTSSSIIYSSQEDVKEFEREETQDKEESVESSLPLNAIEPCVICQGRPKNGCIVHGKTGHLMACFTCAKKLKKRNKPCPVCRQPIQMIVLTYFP
T cruzi repl – T. cruzi replication inhibition; 300,000 tested, 1.4% active; inhibition, % (no concentration beside the values); AID 1885; T. cruzi beta-gal in NIH3T3, luminescence, 90 h;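 active means mean inhibition across valid replicates above about 55%, limit read from the data; inconclusive means mean below that limit but half or more replicates reach it; inactive means mean below it, under half of replicates reach it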;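 further: signal also drops with host cell toxicity which is not excluded here; 0% = plate median of DMSO wells and 100% = zero luminescence signal; higher percent means less beta-gal luminescence so fewer parasites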
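Material: NIH/3T3 host cells with β-galactosidase reporter T. cruzi; Input: 5,000 host fibroblasts per well; Medium: DMEM, 2% fetal bovine serum; Compound: 50 nL DMSO compound solution per well; Schedule: 3 h host attachment, then at least 90 h co-culture; Detection: luminescent β-galactosidase signal after 60 min lysis.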
Mdm2 MdmX conf – confirmation of human Mdm2/MdmX interaction inhibitors; inhibition, % at 8 µM; 10,000 tested, 55% active; Mdm2-MdmX binding, luminescent assay; shares compounds with Mdm2 MdmX PPI; AID 489028; in the data active means inhibition above about 40%
FLuc counter – counter-screen for Mdm2/MdmX inhibitors: full-length luciferase | shares compounds with Mdm2 MdmX PPI | SaOS-2 full-length luciferase counterscreen, luminescence | inhibition, % at 8 µM | 6,200 tested, 77% active;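 active means mean inhibition at 8 µM reaching about 37%, which flags the compound as non-specific, limit read from the data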;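 further: p53-null SaOS-2 cells with luciferase driven by a doxycycline-inducible promoter; compound on cells about two nights before reading with doxycycline added after day one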
Active calls of the source: *; ? = inconclusive; nt = no result given. An excerpt weighted towards active compounds, which were near 5.7% of everything screened.

SMILES	SKKanGAS inh	Calb FLC	Beta cell apopt	CSC inhib	Mdm2 MdmX PPI	T cruzi repl	Mdm2 MdmX conf	FLuc counter
COc1cc(C(=O)N/N=C(\C)c2ccccn2)cc(OC)c1OC	-8	-2	83*	64	77*	16	25	nt
COCCC(=O)N1CCC(Oc2ccc(C(=O)NCCc3ccccn3)cc2)CC1	-9	2	-4	-1	18	2	nt	nt
O=C(c1ccccc1Cl)N1N=C(c2ccc(Br)cc2)CC1c1nc2ccccc2[nH]1 (stereo not drawn)	29	-1	1	16	71*	25	50*	90*
O=C1NNC(c2ccccc2)=N/C1=C\c1ccco1	19	-13	2	0	21	3	nt	nt
COc1ccccc1C(=O)Nc1nnc(-c2ccc(Cl)cc2)o1	4	-2	1	-3	-26	-5	nt	nt
COc1ccc(OC)c(NC(=O)COC(=O)CC2CCCCC2)c1	nt	nt	3	nt	-14	nt	nt	nt
CC(C)C[C@H](CO)Nc1nc(Nc2cccc(Cl)c2)c2ncn(C(C)C)c2n1	25	4	4	-8	75*	52	65*	58*
Fc1c(F)c(F)c(/C=N/NC(=S)Nc2cccnc2)c(F)c1F	6	-31	33	12	51*	-8	34	74*
Cc1nc2ccccc2c(=O)n1-c1ccc(NS(=O)(=O)c2ccc(F)cc2)cc1	0	11	nt	-5	9	-6	nt	nt
O=C(c1ccc(Cl)c(Cl)c1)N1CCC(=O)N(C(COCc2cccc(Cl)c2)Cc2ccccc2)CC1 (stereo not drawn)	33	9	14	45	54*	46	24	nt
COc1ccc(Nc2oc(COc3ccc(C)cc3)nc2C#N)cc1	18	17	1	-5	59*	32	74*	61*
COc1ccccc1N1CCN(/N=C/c2ccccc2C(=O)O)CC1	-2	-3	-3	2	10	-8	nt	nt
O=C(Cn1cnc2c(oc3nc4c(cc32)CCCC4)c1=O)Nc1cccc(Cl)c1	1	0	1	-1	57*	2	2	nt
C=CCN(CC=C)CC(O)Cn1c2ccccc2c2ccccc21 (stereo not drawn)	-11	-8	?	15	-16	11	nt	nt
COc1cc(/C=N/NC(=O)c2nc(-c3ccccc3)n(-c3ccccc3)n2)ccc1O	2	25	-2	-9	-3	14	nt	nt
Cc1cc(F)ccc1S(=O)(=O)N1CCCOC1CNC(=O)C(=O)NCc1cccnc1 (stereo not drawn)	11	-2	11	-4	16	-4	nt	nt
CCOc1cc(C(=O)O/N=C(\N)c2ccccn2)cc(OCC)c1OCC	-4	6	3	-7	77*	31	68*	85*
Cc1ccc(C(=O)N/N=C/c2ccc(-c3cccc(C(F)(F)F)c3)o2)cn1	-5	-7	16	44	58*	3	53*	50*
COc1ccc(-c2nn(-c3ccccc3)cc2C(=O)NC(=S)N2CCOCC2)cc1OC	nt	nt	7	nt	-8	nt	nt	nt
COc1ccc(NC(=O)c2cccs2)cn1	4	2	-3	-1	18	4	nt	nt
O=C(c1cccc(NS(=O)(=O)c2ccc(Br)cc2)c1)N1CCN(c2ccccc2O)CC1	nt	nt	nt	nt	-2	nt	nt	nt
Cc1ccc(-n2c(O)c(C=NCc3ccccn3)c3ccccc3c2=O)cc1C	19	32	11	-4	51*	17	24	nt
O=C(c1ccc2c(c1)N(Cc1cccc(Cl)c1)C(=O)c1ccccc1S2(=O)=O)N1CCN(c2ccccn2)CC1	3	0	15	28	65*	44	20	nt
NS(=O)(=O)c1ccc(CCNC(=O)COC(=O)C2CCC2)cc1	-11	26	-3	nt	-19	7	nt	nt
O=C(CN1C(=O)NC2(CCc3ccccc32)C1=O)c1ccc(F)c(F)c1 (stereo not drawn)	15	-3	3	nt	0	-16	nt	nt
SMILES	SKKanGAS inh	Calb FLC	Beta cell apopt	CSC inhib	Mdm2 MdmX PPI	T cruzi repl	Mdm2 MdmX conf	FLuc counter
C(=N\Nc1ccc2ccccc2n1)/c1ccc2c(c1)OCCO2	1	-8	1	11	69*	23	79*	98*
COc1ccc(C2CC(c3ccccc3)=NN2C(=O)COC(=O)c2ccc(S(C)(=O)=O)cc2)cc1 (stereo not drawn)	-3	-2	-6	0	20	16	nt	nt
COc1ccc(C(=O)Oc2c(OC)cc(C(=S)N3CCOCC3)cc2OC)cc1OC	-6	-2	2	-30	29	-3	nt	nt
COc1ccccc1NS(=O)(=O)c1cccc(C(=O)N2CCN(C(=O)c3ccco3)CC2)c1	nt	nt	1	-6	-11	nt	nt	nt
CNC(=O)c1nnsc1S(=O)c1ccc(Cl)cc1 (stereo not drawn)	44	105*	nt	nt	98*	60*	94*	3
COc1ccccc1C(=O)Nc1nc2ccccc2[nH]1	90*	2	93*	95*	98*	11	95*	6
Cc1cc(C(F)(F)F)nc(SCC(=O)NC2CCCCC2)n1	3	-9	nt	4	26	-1	nt	nt
CCC(NC(=O)CNC(=O)c1ccc2c(c1)OCO2)c1ccc(Br)cc1 (stereo not drawn)	nt	nt	nt	nt	6	nt	nt	nt
C/C(=N\NC(=O)c1ccccc1O)C1CC1	0	8	10	-3	52*	-16	17	nt
COc1cc(C(=O)NCC(c2cccs2)N2CCOCC2)cc(Br)c1OCc1ccccc1 (stereo not drawn)	nt	nt	20	30	51*	nt	42*	39*
COCCNC(=O)CCc1nnc(Cc2ccc(-c3ccccc3)cc2)o1	0	-19	-8	-10	15	-6	nt	nt
CC/C(=N\NC(=O)c1cc(C2CC2)[nH]n1)c1ccccc1	24	3	-5	-7	-26	2	nt	nt
O=C(COC(=O)CCC(=O)c1cccs1)Nc1ccccc1C(F)(F)F	nt	nt	-2	6	4	nt	nt	nt
CCN(CC)c1ccc(/C=N/NC(=S)NCc2ccccc2)c(O)c1	64*	37	83*	46	60*	48	44*	44*
O=C(c1cnn2c(C(F)(F)F)cc(-c3cccs3)nc12)N1CCN(C(c2ccccc2)c2ccccc2)CC1	20	-7	25	21	62*	45	59*	68*
O=C(/C=C/c1cccc([N+](=O)[O-])c1)Nc1ccc(NC(=O)c2cccs2)cc1	-6	-10	-3	-7	85*	18	3	nt
